G6PDH CS: counter-screen for G6PDH assay hits: L. mesenteroides G6PDH inhibition. Purified L. mesenteroides G6PDH, diaphorase/resazurin coupled fluorescence, 45 min. inhibition, % at 5 µM. 0.12% of 200,000 active. AID 1020
WT yeast gro inh: growth inhibition of WT yeast, mitochondrial fusion screen; mitochondrial fusion phenotypic screen, WT strain; inhibition, % at 10 µM; 2.1% of 190,000 active; in the data active = inhibition above about 58%; tested in S. cerevisiae
Diaph act CS: counter-screen for diaphorase-based assays: diaphorase activators and chemical reducers; 0.005% of 190,000 active; Diaphorase/resazurin coupled assay, resorufin fluorescence, 16 min; active compounds read high; 1 = vehicle wells, 0 = NADH-free wells; activation factor at 20 µM;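 active = diaphorase activity raised at least twofold by the compound at 20 µM; inactive = activation factor below 2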
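Material: Purified diaphorase enzyme from Clostridium kluyveri | Buffer or medium: 50 mM HEPES pH 7.4 with 4.542 mM MgCl2, 0.005% Tween 20 | Times: 16 min enzyme reaction, ambient temperature | Signal: Red resorufin fluorescence at 544/590 nm excitation/emission | Measure: Increased resorufin signal from activators or reducing compounds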
Diaphorase inh: counter-screen for diaphorase-based assays: diaphorase inhibitors and chemical oxidizers; inhibition, % at 20 µM; diaphorase resazurin-to-resorufin fluorescence, NADH, 16 min; bacterial (C. kluyveri) enzyme, not human; 0.69% of 190,000 active; AID 1217;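 active = primary screen inhibition at 20 µM above a set limit, cut at about 50% in these data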
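Test system: Clostridium kluyveri diaphorase enzyme / Quantity: diaphorase at 0.14 U/mL in enzyme working solution / Incubation: 16-min room-temperature incubation before reading / Benchmarks: NADH-free wells as positive control, DMSO-only neutral wells / Signal: resorufin fluorescence 544/590 nm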
L major viab: inhibitors of Leishmania major promastigote growth | Leishmania major promastigotes, resazurin fluorescence viability | AID 1063 | inhibition, % at 10 µM | 9% of 200,000 active;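 note: promastigotes grown with compound for 44 hours at 28 °C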
Large screens that a line does not name were inactive. In the library only some 11% were active in any assay of this set; here they are far more common. Cut-off read from the data, not from the text of the source, unless noted: active = inhibition above about 50%; inactive = the rest.

O=C(Nc1ccc(F)cc1)c1ccccc1S(=O)(=O)c1ccccc1[N+](=O)[O-]	L major viab 57.9
N=c1c2c(-c3ccccc3)c(-c3ccccc3)n(Cc3ccco3)c2ncn1CCN1CCOCC1	L major viab 100 (no result: WT yeast gro inh)
CCOC(=O)C1(CCc2ccccc2)CCN(C(=O)CN2CCOC2=O)CC1	none
CSCc1cc(N2CCCC2)nc(-c2ccccc2)n1	L major viab 68
Cc1cccc(C=Nc2ccc3c(c2)oc2ccccc23)c1O	none
Cc1c(-n2cc(C(=O)O)c(=O)c3cc(F)c(N4CCCC(O)C4)c(F)c32)c(=O)n(-c2ccccc2)n1C (stereo not drawn)	none
COc1ccc(NC(=O)/C(Cl)=C(/Cl)S(=O)(=O)Cc2ccc(C)cc2)cn1	none
COc1c(Cl)cc(-c2noc(C)c2C(=O)NCCc2ccc(C)cc2)cc1Cl	none
CCN1CC(CN(C)Cc2nc(-c3ccc(C(F)(F)F)cc3)oc2C)CC1=O (stereo not drawn)	L major viab 56
Cn1c(O)c(N=NC(=S)Nc2ccccc2F)c2cc(S(=O)(=O)N3CCOCC3)ccc21	WT yeast gro inh 73.8
O=C(c1noc2c1CCCC2)N1CCc2c([nH]c3ccccc23)C1c1ccccn1 (stereo not drawn)	none
COc1ccc(CNC(=S)NCc2ccc(OC)cc2)cc1	none
Cc1cc(N2CC(C)OC(C)C2)n2cc(-c3ccccc3)nc2n1 (stereo not drawn)	none
COc1ccccc1/C=N/Nc1cc(N(C)C)nc(N(C)C)n1	Diaphorase inh 52.9, L major viab 83.6
CCc1ccccc1NC(=O)c1ccc(CN2CCC(Cc3ccccc3)CC2)cc1	L major viab 79.6
CCOC(=O)N1CCN(C(=O)C2CCN(Cc3cccc(OCc4ccccc4)c3)CC2)CC1	none
O=C(NCc1ccco1)/C(=C/c1ccc(C(F)(F)F)cc1)c1nc2ccccc2[nH]1	L major viab 84.5
COc1ccc(CCNC(=O)C2CCCN(Cc3nc(-c4ccccc4C)oc3C)C2)cc1OC (stereo not drawn)	L major viab 92.0
COCCN(C(=S)Nc1ccc(C)cc1C)C(C)c1cccs1 (stereo not drawn)	none
O=C(CNC(=S)N(Cc1ccccc1)Cc1ccccc1F)NCCc1ccc(Cl)cc1	WT yeast gro inh 75, L major viab 98
Cc1cc(C)cc(OCC(=O)N/N=C/c2ccc([N+](=O)[O-])o2)c1	L major viab 96
Cc1ccc(N=Cc2c(C)[nH]n(-c3nc4ccccc4[nH]3)c2=O)cc1	WT yeast gro inh 84
Cc1cc(C)nc(N/C(=N\S(=O)(=O)Cc2ccccc2)Nc2ccccc2Br)n1	none
COc1ccc(CN2CCN(Cc3ccccc3)C(CCO)C2)cc1OC (stereo not drawn)	none
Cc1ccccc1OCCNc1cc(N2CC(C)NC(C)C2)ccc1[N+](=O)[O-] (stereo not drawn)	WT yeast gro inh 86.6, L major viab 100.5
CCNC(=O)NC(=O)COC(=O)c1ccccc1SCC(=O)NC(=O)NCC	none
CC1CCCC(C)N1c1nnc(NC(=O)c2cc(-c3ccc(Br)cc3)on2)s1 (stereo not drawn)	none
CC(=O)NC(=S)Nc1ccccc1C(=O)NC1CCCCC1	none
CCN(CC)S(=O)(=O)c1ccc(C)c(NC(=S)Nc2cccc(S(=O)(=O)N3CCCCCC3)c2)c1	L major viab 92
N#CCCN(CCN1CCCC1)S(=O)(=O)c1ccc(-c2ccc([N+](=O)[O-])cc2)cc1	L major viab 93.0
CCN(CC)c1ccc2c(c1)OC(N)=C(C#N)C2c1cccnc1 (stereo not drawn)	L major viab 81
CCOc1ccc(Nc2cc(C)nc(-n3nc(C)cc3C)n2)cc1	L major viab 90
O=C(N/N=C/c1ccccn1)c1cc(-c2ccncc2)nc2ccccc12	none
CSc1nc(N)nc(SCC(=O)Nc2ccc(Cl)cc2)c1C#N	L major viab 100
CNc1cc(C)nc(-n2nc(C)cc2C)n1	none
O=C(CCl)N1N=C(c2cccs2)CC1c1ccco1 (stereo not drawn)	L major viab 96
Cc1ccc(-n2c(C)cc(C)c(C#N)c2=O)cc1C	none
CCOC(=O)C1CCN(C/C=C/c2ccccc2OC)CC1	L major viab 78
c1ccc(Nc2scc(-c3ccccc3)[n+]2Cc2ccco2)cc1	WT yeast gro inh 67
C=CCc1cc(/C=N/NC(=O)CSc2nnc(CCCc3ccc(OC)cc3)o2)cc(OC)c1O	none
O=C(CNc1ccc(Br)cc1)NNC1=NCCC1	none
CC(C)(C)C(=O)N1CCc2cc(-c3csc(N)n3)ccc21	L major viab 58.6
O=C1C2C3C=CC([C@@H]2C(=O)N1C1CCCCC1)[C@H]1C(=O)N(C2CCCCC2)C(=O)C31 (stereo partly drawn)	none
N#Cc1ccc(C(=O)Nc2cc(S(=O)(=O)N3CCCC3)ccc2OCC(F)(F)F)cc1	L major viab 58.5
Cc1ccc(S(=O)(=O)N(C)Cc2ccc(C(=O)N/N=C/c3ccc(OC(F)F)cc3OC(F)F)cc2)cc1	L major viab 55
CCCN(CC1CC1)c1nc(N)c2c(N)nc(OC)cc2c1C#N	Diaphorase inh 52
COc1cc(CNCCO)cc(Br)c1OCc1cccs1	L major viab 88
CCN(CC(=O)N1CCN(C)CC1)S(=O)(=O)c1ccc(Cl)cc1	none
CCCC(=O)OCCNc1cc(Sc2nccn2C)c2nonc2c1[N+](=O)[O-]	L major viab 99.9
Cc1ccccc1NC(=O)CN1C(=O)S/C(=C\c2ccc(-c3cc(C(=O)O)ccc3C)o2)C1=O	Diaphorase inh 67.0
CCCCC(=O)NC(c1ccc(OC)c(OC)c1)c1c(O)ccc2ccccc12 (stereo not drawn)	L major viab 100.0
COc1ccc(/C=C/c2nc3cc(-c4ccccc4)ccc3o2)cc1O	WT yeast gro inh 67, L major viab 87
CC(=O)Nc1nc(-c2cc([N+](=O)[O-])cs2)cs1	L major viab 74.8
O=C(CNC(=O)c1ccc(S(=O)(=O)N2CCCC2)cc1)N/N=C/c1ccco1	none
O=C(Nc1cccs1)Nc1c(F)c(F)cc(F)c1F	none
O=C(Nc1ccc(Cl)c(Cl)c1)c1cccc(S(=O)(=O)NCc2cccnc2)c1	WT yeast gro inh 76.4
Oc1ccc(Cl)cc1-c1cc(-c2cccc(Br)c2)n[nH]1	WT yeast gro inh 82, L major viab 99
CN1C(=S)N(c2cccnc2)C(=O)/C1=C\c1ccc(N(C)C)cc1	none
O=C1OC(c2ccccc2)=C/C1=C/c1cccs1	none
Cc1cc(C)c(S(=O)(=O)N2CCN=C2c2ccccc2)cc1C	none
Cc1nnc(N2CCN(C)CC2)c2nn(-c3ccc(Cl)cc3)c(C)c12	none (no result: G6PDH CS, WT yeast gro inh, Diaph act CS, Diaphorase inh)
COc1ccc(/C=N/NC(=O)OC(C)(C)C)cc1OC	none
